According to ChEMBL document CHEMBL4765452, “Discovery of (E)-N-(4-methyl-5-(3-(2-(pyridin-2-yl)vinyl)-1H-indazol-6-yl)thiazol-2-yl)-2-(4-methylpiperazin-1-yl)acetamide (IHMT-TRK-284) as a novel orally available type II TRK kinase inhibitor capable of overcoming multiple resistant mutants” (Eur J Med Chem, 2020):

How the values were obtained:
[1] = target: VEGFR2 (vascular endothelial growth factor receptor 2), wild type, TEL fusion (Homo sapiens, UniProt P35968); experiment: Inhibition of wild type TEL fused VEGFR2 (unknown origin) transfected in mouse BAF3 cells assessed as growth inhibition after 72 hrs by CCK8 assay; assay type: cell-based; conditions: mouse BaF3 cells transfected with wild type TEL-fused VEGFR2
VEGFR2 (vascular endothelial growth factor receptor 2), wild type, TEL fusion, sequence (P35968 whole entry, the tested form may be a part): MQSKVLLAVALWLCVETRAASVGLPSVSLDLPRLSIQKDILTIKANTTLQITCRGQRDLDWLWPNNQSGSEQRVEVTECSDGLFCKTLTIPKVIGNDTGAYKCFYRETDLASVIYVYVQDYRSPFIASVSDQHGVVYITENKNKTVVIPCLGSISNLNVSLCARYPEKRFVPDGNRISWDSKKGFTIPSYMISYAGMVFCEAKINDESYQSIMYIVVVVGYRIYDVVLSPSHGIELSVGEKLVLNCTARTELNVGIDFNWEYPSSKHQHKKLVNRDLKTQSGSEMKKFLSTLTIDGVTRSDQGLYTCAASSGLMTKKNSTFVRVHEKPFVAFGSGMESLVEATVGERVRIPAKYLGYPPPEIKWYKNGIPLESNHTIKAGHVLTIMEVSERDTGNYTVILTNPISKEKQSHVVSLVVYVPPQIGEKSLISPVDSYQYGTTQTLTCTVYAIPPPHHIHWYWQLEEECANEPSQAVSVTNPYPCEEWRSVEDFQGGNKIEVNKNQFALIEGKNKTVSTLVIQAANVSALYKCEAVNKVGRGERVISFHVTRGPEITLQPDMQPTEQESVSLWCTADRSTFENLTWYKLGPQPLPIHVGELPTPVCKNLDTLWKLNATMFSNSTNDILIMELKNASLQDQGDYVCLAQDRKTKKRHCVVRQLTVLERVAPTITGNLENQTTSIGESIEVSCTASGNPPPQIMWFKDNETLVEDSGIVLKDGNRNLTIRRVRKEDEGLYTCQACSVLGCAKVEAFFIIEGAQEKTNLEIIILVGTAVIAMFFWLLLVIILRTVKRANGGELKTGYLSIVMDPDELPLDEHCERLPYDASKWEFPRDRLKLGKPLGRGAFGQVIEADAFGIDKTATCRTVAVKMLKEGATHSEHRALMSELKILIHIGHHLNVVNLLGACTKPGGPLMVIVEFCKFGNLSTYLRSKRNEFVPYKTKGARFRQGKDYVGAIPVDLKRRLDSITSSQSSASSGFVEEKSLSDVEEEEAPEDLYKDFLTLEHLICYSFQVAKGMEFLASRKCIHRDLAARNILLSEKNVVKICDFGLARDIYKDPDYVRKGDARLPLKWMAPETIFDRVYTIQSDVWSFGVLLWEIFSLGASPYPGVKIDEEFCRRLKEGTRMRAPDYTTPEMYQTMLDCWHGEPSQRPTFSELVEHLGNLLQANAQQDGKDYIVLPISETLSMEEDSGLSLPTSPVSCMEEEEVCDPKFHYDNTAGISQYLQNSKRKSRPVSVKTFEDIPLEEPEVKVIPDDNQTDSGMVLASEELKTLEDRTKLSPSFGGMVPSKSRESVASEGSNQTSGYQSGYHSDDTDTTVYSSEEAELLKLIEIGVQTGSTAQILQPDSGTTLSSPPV

[2] = target: High affinity nerve growth factor receptor (Homo sapiens, UniProt P04629); experiment: Inhibition of wild type TEL fused TRKA (unknown origin) transfected in mouse BAF3 cells assessed as growth inhibition after 72 hrs by CCK8 assay; assay type: cell-based
High affinity nerve growth factor receptor, sequence (P04629 33-796 limits assumed): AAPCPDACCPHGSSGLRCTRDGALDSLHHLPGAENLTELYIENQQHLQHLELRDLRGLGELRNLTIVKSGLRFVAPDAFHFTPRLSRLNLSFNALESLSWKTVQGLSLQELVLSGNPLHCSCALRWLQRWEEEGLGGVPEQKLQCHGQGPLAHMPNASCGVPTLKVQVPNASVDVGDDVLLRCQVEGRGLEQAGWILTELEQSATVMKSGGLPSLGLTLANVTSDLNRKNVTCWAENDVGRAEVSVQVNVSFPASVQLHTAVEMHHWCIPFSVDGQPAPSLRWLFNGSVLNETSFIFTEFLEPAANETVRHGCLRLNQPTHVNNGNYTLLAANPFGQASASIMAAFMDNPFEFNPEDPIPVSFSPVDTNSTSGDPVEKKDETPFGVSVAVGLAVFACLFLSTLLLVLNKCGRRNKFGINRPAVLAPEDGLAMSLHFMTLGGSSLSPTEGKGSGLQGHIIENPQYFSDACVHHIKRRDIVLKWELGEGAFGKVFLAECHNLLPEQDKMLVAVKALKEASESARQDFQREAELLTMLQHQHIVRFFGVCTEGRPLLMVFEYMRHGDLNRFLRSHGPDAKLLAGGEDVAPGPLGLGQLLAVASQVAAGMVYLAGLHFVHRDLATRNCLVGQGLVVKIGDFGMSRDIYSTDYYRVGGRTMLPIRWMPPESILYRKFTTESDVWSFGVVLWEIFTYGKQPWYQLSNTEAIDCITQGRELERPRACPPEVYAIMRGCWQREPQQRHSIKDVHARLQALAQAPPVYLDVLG

[3] = Antiproliferative activity in mouse BAF3 cells assessed as growth inhibition after 72 hrs by CCK8 assay; assay type: cell-based
In short: (§1)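 TEL- or LMNA-fusion isogenic BaF3 lines grown in RPMI 1640 with 10% FBS and 1% penicillin/streptomycin at 37 °C, 5% CO₂; suspension cells collected by spinning at 800 rpm for 4 min before use; growth inhibition scored as GI₅₀.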

BaF3 [4] = experiment: Antitumor activity against mouse BAF3 cells harboring TEL fused TRKC allografted in nude mouse assessed as tumor growth inhibition at 80 mg/kg, po administered once daily for 10 days relative to control; assay type: functional; conditions: 240 h, time 10 day, read-out: TGI
In short: (§2)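 Nu/nu mice given 1 million BaF3 cells (TEL-TRKA, TEL-TRKB, TEL-TRKC, LMNA-TRKA-F589L or LMNA-TRKA-G667S) in DMEM, 1:1 with matrigel, injected subcutaneously into the right flank; oral gavage began at 200–400 mm³, 5 mice per group, compound in 0.5% methylcellulose/0.4% Tween 80 in ddH₂O, 10 days; tumor volume [(W²×L)/2] and body weight recorded daily; TGI versus vehicle.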

BaF3 [5] = experiment: Inhibition of LMNA fused TRKA G667S mutant (unknown origin) transfected in mouse BAF3 cells assessed as growth inhibition after 72 hrs by CCK8 assay; assay type: cell-based; conditions: Homo sapiens
[6] = Antitumor activity against human […] cells xenografted in nude mouse assessed as tumor growth inhibition at 80 mg/kg, po administered once daily for 10 days relative to control; assay type: functional; conditions: KM12-Luc, 240 h, time 10 day, read-out: TGI
In short: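 Nu/nu mice given 5 million KM-12-LUC cells in DMEM, 1:1 with matrigel, injected subcutaneously into the right flank; oral gavage started at tumor size 150–200 mm³, 5 mice per group, compound in 0.5% methylcellulose/0.4% Tween 80 in ddH₂O; body weight and tumor volume [(W²×L)/2] measured daily; TGI versus vehicle.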

BaF3 [7] = experiment: Antitumor activity against mouse BAF3 cells harboring TEL fused TRKA allografted in nude mouse assessed as tumor growth inhibition at 80 mg/kg, po administered once daily for 10 days relative to control; assay type: functional; conditions: 240 h, time 10 day, read-out: TGI; in short: as §2
[8] = Antiproliferative activity against human KM-12-LUC cells harboring […] fused TRKA assessed as growth inhibition after 72 hrs by CCK8 assay; assay type: functional; conditions: KM12-Luc
In short: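 KM-12-LUC cells seeded at 3 × 10⁴ cells/mL, incubated overnight at 37 °C, 5% CO₂, then medium replaced with fresh medium containing a range of compound concentrations for 72 h; viability read by CCK-8 absorbance at 450 nm, normalized to DMSO control, GI₅₀ from curve fitting.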

BaF3 [9] = experiment: Inhibition of LMNA fused TRKA F589L mutant (unknown origin) transfected in mouse BAF3 cells assessed as growth inhibition after 72 hrs by CCK8 assay; assay type: cell-based; conditions: Homo sapiens; in short: as §1
BaF3 [10] = experiment: Inhibition of LMNA fused TRKA V573M mutant (unknown origin) transfected in mouse BAF3 cells assessed as growth inhibition after 72 hrs by CCK8 assay; assay type: cell-based; conditions: Homo sapiens
[11] = system: High affinity nerve growth factor receptor (Homo sapiens), P04629 [G667C]; experiment: Inhibition of LMNA fused TRKA G667C mutant (unknown origin) transfected in mouse BAF3 cells assessed as growth inhibition after 72 hrs by CCK8 assay; assay type: cell-based; in short: as §1
High affinity nerve growth factor receptor (Homo sapiens), P04629 [G667C], sequence (P04629 whole entry G667C, looked up, the tested form may be a part): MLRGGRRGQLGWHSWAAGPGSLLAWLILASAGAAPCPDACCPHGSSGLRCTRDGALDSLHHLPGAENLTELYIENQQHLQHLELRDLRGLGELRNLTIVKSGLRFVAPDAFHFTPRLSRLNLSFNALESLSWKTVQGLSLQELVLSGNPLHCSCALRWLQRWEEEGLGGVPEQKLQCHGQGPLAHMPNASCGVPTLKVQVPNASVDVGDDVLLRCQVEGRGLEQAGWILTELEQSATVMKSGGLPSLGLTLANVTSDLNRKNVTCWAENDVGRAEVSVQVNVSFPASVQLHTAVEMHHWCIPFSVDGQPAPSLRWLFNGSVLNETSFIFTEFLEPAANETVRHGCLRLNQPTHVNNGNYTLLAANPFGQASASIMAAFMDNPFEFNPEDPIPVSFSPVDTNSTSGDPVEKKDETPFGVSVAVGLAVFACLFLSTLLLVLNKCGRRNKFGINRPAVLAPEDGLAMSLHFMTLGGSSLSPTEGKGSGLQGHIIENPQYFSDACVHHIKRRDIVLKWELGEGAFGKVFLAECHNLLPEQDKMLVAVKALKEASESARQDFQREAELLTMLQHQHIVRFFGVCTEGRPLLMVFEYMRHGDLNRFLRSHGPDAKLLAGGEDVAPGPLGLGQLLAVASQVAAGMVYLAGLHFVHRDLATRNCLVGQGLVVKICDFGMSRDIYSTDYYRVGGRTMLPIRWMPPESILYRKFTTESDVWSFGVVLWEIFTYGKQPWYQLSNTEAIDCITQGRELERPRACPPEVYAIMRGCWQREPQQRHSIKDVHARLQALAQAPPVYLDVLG

SMILES	GI50 at 72 h [1]	GI50 [2]	GI50 at 72 h [3]	also measured
CC(=O)Nc1nc(C)c(-c2ccc3c(/C=C/c4ccccn4)n[nH]c3c2)s1	301 nM	4310 nM	5240 nM	
CN1CCN(Cc2ccc(NC(=O)Nc3cccc(Sc4ccc5c(/C=C/c6ccccn6)n[nH]c5c4)c3)cc2C(F)(F)F)CC1	15 nM	62 nM	3090 nM	
Cc1nc(NC(=O)Cc2cccc(Cl)c2)sc1-c1ccc2c(/C=C/c3ccccn3)n[nH]c2c1	10 nM	2 nM	4100 nM	
Cc1nc(NC(=O)C(N)Cc2ccccc2)sc1-c1ccc2c(/C=C/c3ccccn3)n[nH]c2c1 (stereo not given)	97 nM	68 nM	708 nM	
O=C(Nc1cnn2ccc(N3CCC[C@@H]3c3cc(F)ccc3F)nc12)N1CC[C@H](O)C1 [LAROTRECTINIB]			> 10000 nM	inhibition in vivo at 80 mg/kg/day (BaF3 [4]): 33.8%; GI50 (BaF3 [5]): 148 nM; inhibition in vivo at 80 mg/kg/day [6]: 78.9%; inhibition in vivo at 80 mg/kg/day (BaF3 [7]): 38.5%; GI50 [8]: 11 nM; GI50 (BaF3 [9]): 102 nM; GI50 (BaF3 [10]): 258 nM; GI50 [11]: 602 nM
Cc1nc(NC(=O)c2cccc(C(F)(F)F)c2)sc1-c1ccc2c(/C=C/c3ccccn3)n[nH]c2c1	5 nM	3 nM	> 10000 nM	
Cc1nc(NC(=O)CC2CCNCC2)sc1-c1ccc2c(/C=C/c3ccccn3)n[nH]c2c1	982 nM	116 nM	> 10000 nM	
Cc1nc(NC(=O)Cc2cccc(C(F)(F)F)c2)sc1-c1ccc2c(/C=C/c3ccccn3)n[nH]c2c1	13 nM	2 nM	2310 nM	
Cc1ccc(-c2n[nH]c3cc(SCCC(=O)Nc4ccc(CN5CCN(C)CC5)c(C(F)(F)F)c4)ccc23)cn1	1 nM	516 nM		
Cc1nc(NC(=O)CN2CCN(C)CC2)sc1-c1ccc2c(-c3cccnc3)n[nH]c2c1	2630 nM	251 nM	5130 nM	
CN1CCN(Cc2ccc(NC(=O)CCSc3ccc4c(-c5cccnc5)n[nH]c4c3)cc2C(F)(F)F)CC1	9 nM	736 nM		
CSCCC(N)C(=O)Nc1nc(C)c(-c2ccc3c(/C=C/c4ccccn4)n[nH]c3c2)s1 (stereo not given)	101 nM	13 nM	594 nM	
CN1CCN(Cc2ccc(NC(=O)CC(=O)Nc3ccc4c(/C=C/c5ccccn5)n[nH]c4c3)cc2C(F)(F)F)CC1	4 nM	248 nM	2500 nM	
Cc1nc(NC(=O)CN2CCN(C)CC2)sc1-c1ccc2c(-c3ccn(C)n3)n[nH]c2c1	351 nM	73 nM	1530 nM	
Cc1nc(NC(=O)CC2CCN(C)CC2)sc1-c1ccc2c(/C=C/c3ccccn3)n[nH]c2c1	570 nM	32 nM	1560 nM	
CN1CCN(Cc2ccc(C(=O)Nc3cccc(Sc4ccc5c(/C=C/c6ccccn6)n[nH]c5c4)c3)cc2C(F)(F)F)CC1	13 nM	920 nM	1260 nM	
Cc1nc(NC(=O)C(C)C)sc1-c1ccc2c(/C=C/c3ccccn3)n[nH]c2c1	181 nM	251 nM	1580 nM	
COCCOCC(=O)Nc1nc(C)c(-c2ccc3c(/C=C/c4ccccn4)n[nH]c3c2)s1	1780 nM	35 nM	1070 nM	
Cc1nc(NC(=O)CN2CCN(CCO)CC2)sc1-c1ccc2c(/C=C/c3ccccn3)n[nH]c2c1	81 nM	18 nM	1020 nM	

SMILES	GI50 at 72 h [1]	GI50 [2]	GI50 at 72 h [3]	also measured
CN1CCN(Cc2ccc(C(=O)NCCCSc3ccc4c(/C=C/c5ccccn5)n[nH]c4c3)cc2C(F)(F)F)CC1	1 nM	370 nM		
Cc1nc(NC(=O)CN2CCN(C)CC2)sc1-c1ccc2c(-c3cncc(F)c3)n[nH]c2c1	1800 nM	54 nM	1690 nM	
COc1ccc(CC(=O)Nc2nc(C)c(-c3ccc4c(/C=C/c5ccccn5)n[nH]c4c3)s2)cc1OC	19 nM	40 nM	4870 nM	
CN1CCN(Cc2ccc(NC(=O)CCSc3ccc4c(/C=C/c5ccccn5)n[nH]c4c3)cc2C(F)(F)F)CC1	2 nM	63 nM		
CN1CCN(Cc2ccc(NC(=O)CCSc3ccc4c(/C=C/c5cnccn5)n[nH]c4c3)cc2C(F)(F)F)CC1	2 nM	88 nM	1640 nM	
Cc1n[nH]c2cc(SCCC(=O)Nc3ccc(CN4CCN(C)CC4)c(C(F)(F)F)c3)ccc12	9 nM	729 nM		
Cc1nc(NC(=O)c2ccc(CN3CCN(C)CC3)cc2)sc1-c1ccc2c(/C=C/c3ccccn3)n[nH]c2c1	12 nM	8 nM	1460 nM	
CN1CCN(Cc2ccc(NC(=O)CCSc3ccc4c(/C=C/c5ccncc5)n[nH]c4c3)cc2C(F)(F)F)CC1	2 nM	18 nM	543 nM	
Cc1nc(NC(=O)Nc2cccc(C(F)(F)F)c2)sc1-c1ccc2c(/C=C/c3ccccn3)n[nH]c2c1	4 nM	3 nM	105 nM	
Cc1nc(NC(=O)CC2CCCNC2)sc1-c1ccc2c(/C=C/c3ccccn3)n[nH]c2c1 (stereo not given)	1930 nM	300 nM	8350 nM	
CN1CCN(Cc2ccc(NC(=O)NCCSc3ccc4c(/C=C/c5ccccn5)n[nH]c4c3)cc2C(F)(F)F)CC1	42 nM	646 nM		
Cc1nc(NC(=O)CN2CCN(C)CC2)sc1-c1ccc2c(-c3cnc(N)nc3)n[nH]c2c1	5630 nM	752 nM	> 10000 nM	
Cc1nc(NC(=O)C2CCN(C)CC2)sc1-c1ccc2c(/C=C/c3ccccn3)n[nH]c2c1	2040 nM	89 nM	2510 nM	
Cc1nc(NC(=O)CN2CCN(C)CC2)sc1-c1ccc2c(-c3cccc(F)c3)n[nH]c2c1	1710 nM	> 10000 nM	1740 nM	
CN1CCN(Cc2ccc(C(=O)NCCSc3ccc4c(/C=C/c5ccccn5)n[nH]c4c3)cc2C(F)(F)F)CC1	41 nM	370 nM	4400 nM	
Cc1nc(NC(=O)Cc2cccc3ccccc23)sc1-c1ccc2c(/C=C/c3ccccn3)n[nH]c2c1	15 nM	33 nM	3690 nM	
Cc1nc(NC(=O)C2CCNCC2)sc1-c1ccc2c(/C=C/c3ccccn3)n[nH]c2c1	3050 nM	145 nM	8710 nM	
CN1CCN(Cc2ccc(NC(=O)CCSc3ccc4c(-c5ccncc5)n[nH]c4c3)cc2C(F)(F)F)CC1	1 nM	448 nM		
